Data as given in ChEMBL document CHEMBL1147365, “A screen for inhibitors of DNA recombination: identification of two new spirostanol glycosides from Chamaedorea linearis” (J Nat Prod, 1993).
Activity calls are given as the source filed them. The calls are words filed in the database; no cut-off is given here.

Key:
Saccharomyces cerevisiae [1] = test: DNA damaging activity against […] assessed as drug concentration required to produce 12 mm zone of inhibition up to 800 ug/well by agar diffusion assay; format: functional, organism-based; conditions: W303-1A
L1210 [2] = test: Antiproliferative activity against mouse L1210 cells; format: functional, cell-based
Procedure, shortened: (§1)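 Murine L1210 cells were grown in suspension culture and proliferation was measured.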

L1210 [3] = test: Antiproliferative activity against mouse L1210 cells up to 32 uM; format: functional, cell-based; procedure, shortened: as §1
Saccharomyces cerevisiae [4] = test: DNA damaging activity against […] assessed as drug concentration required to produce 12 mm zone of inhibition by agar diffusion assay; format: functional, W303-1A

Compound	Activity (Saccharomyces cerevisiae [1])	also measured
C[C@@H]1O[C@@H](O[C@H]2CC[C@]3(C=O)[C@H]4CC[C@]5(C)[C@@H](C6=CC(=O)OC6)CC[C@]5(O)[C@@H]4CC[C@]3(O)C2)[C@H](O)[C@H](O)[C@H]1O	inactive	
C[C@H]1CC[C@@]2(OC1)O[C@H]1C[C@H]3[C@@H]4CC[C@H]5C[C@@H](O)C[C@@H](O[C@H]6O[C@@H](C)[C@@H](O)[C@@H](O)[C@@H]6O)[C@]5(C)[C@H]4CC[C@]3(C)[C@H]1[C@@H]2C [BRISBAGENIN FUCOSIDE]		IC50 (L1210 [2]): 5 µM; Activity (L1210 [3]): inactive; IC12 (Saccharomyces cerevisiae [4]): 2.6 µg
C[C@H]1CC[C@@]2(OC1)O[C@H]1C[C@H]3[C@@H]4CC[C@H]5C[C@@H](O)C[C@@H](O[C@H]6O[C@@H](C)[C@@H](OS(=O)(=O)O)[C@@H](O)[C@@H]6O)[C@]5(C)[C@H]4CC[C@]3(C)[C@H]1[C@@H]2C		Activity (L1210 [3]): inactive; IC12 (Saccharomyces cerevisiae [4]): 3.5 µg
CO[C@H]1[C@H](O)[C@H](O[C@H]2CC[C@@]3(C)[C@H](CC[C@@H]4[C@@H]3CC[C@]3(C)[C@@H](C5=CC(=O)OC5)CC[C@]43O)C2)O[C@@H](C)[C@@H]1O	inactive	
C[C@H]1O[C@@H](O[C@H]2[C@@H](O)C[C@H](O[C@H]3[C@@H](O)C[C@H](O[C@H]4CC[C@@]5(C)[C@H](CC[C@@H]6[C@@H]5C[C@@H](O)[C@]5(C)[C@@H](C7=CC(=O)OC7)CC[C@]65O)C4)O[C@@H]3C)O[C@@H]2C)C[C@H](O)[C@@H]1O	inactive	
C[C@@H]1O[C@@H](O[C@H]2C[C@@H](O)[C@]3(CO)[C@H]4[C@H](O)C[C@]5(C)[C@@H](C6=CC(=O)OC6)CC[C@]5(O)[C@@H]4CC[C@]3(O)C2)[C@H](O)[C@H](O)[C@H]1O	inactive	
CO[C@H]1C[C@H](O[C@H]2CC[C@]3(C=O)[C@H]4CC[C@]5(C)[C@@H](C6=CC(=O)OC6)CC[C@]5(O)[C@@H]4CC[C@]3(O)C2)O[C@H](C)[C@H]1O[C@H]1O[C@@H](CO)[C@H](O[C@@H]2O[C@H](CO)[C@@H](O)[C@H](O)[C@H]2O)[C@@H](O)[C@@H]1O	inactive	
C[C@H]1O[C@@H](O[C@H]2[C@@H](O)C[C@H](O[C@H]3[C@@H](O)C[C@H](O[C@H]4CC[C@@]5(C)[C@H](CC[C@@H]6[C@@H]5CC[C@]5(C)[C@@H](C7=CC(=O)OC7)[C@@H](O)C[C@]65O)C4)O[C@@H]3C)O[C@@H]2C)C[C@H](O)[C@@H]1O	inactive	
